Bioassay records (PubChem BioAssay)
ABHD4 inh – ABHD4 inhibitors, primary screen, biochemical, fluorescence polarization, mouse | purified mABHD4, FP-Rh probe fluorescence polarization | 0.54% of 370,000 active | (Lyso)-N-acylphosphatidylethanolamine lipase (Mus musculus), Q8VD66 | inhibition, % at 8.92 µM;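 active means inhibition exceeding the mean over every tested compound plus 3 SD, cut at about 30% in these data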
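Test system: mABHD4 protein; Read-out basis: % inhibition; Incubation: 45 min + 60 min at 25 °C; Repeats: single replicate; Technique: fluorescence polarization with parallel and perpendicular emission, 525/598 nm; Compound: 8.92 µM, single dose; Benchmarks: full inhibition S159A mutant plus DMSO, zero as sample-well median.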
LEDGF integ inh – blockers of LEDGF/p75-dependent integrase strand transfer – biochemical, TR-FRET, high throughput, primary screen; TR-FRET IN-LEDGF/p75 DNA integration, Eu/Cy5; inhibition, % at 3.7 µM; 0.64% of 370,000 active;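 active means inhibition above the screen-wide mean plus 3 SD, cut at about 13% in these data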;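 further: signal is the Cy5 over europium emission ratio at 671 and 618 nm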
TCR-CD3 inh – inhibitors of human TCR-CD3 interaction, primary screen, biochemical, fluorescence, TAMRA-labeled TCR probe | AID 651800, 2012 | T-cell receptor (TCR) | inhibition, % at 9.4 µM | 0.37% of 360,000 active; in the data active means inhibition above about 19%;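 further: recombinant mutant TCR 2C K166C tagged with TAMRA read by polarization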
TDP2 inh – human TDP2 enzyme inhibitors, primary screen, biochemical, epi absorbance, recombinant enzyme | AID 720702, 2013 | 0.34% of 370,000 active | T5PNP hydrolysis, p-nitrophenol absorbance 415 nm | inhibition, % at 12.8 µM | Tyrosyl-DNA phosphodiesterase 2 (Homo sapiens), O95551;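 active means inhibition above the mean of all tested compounds plus 3 SD, set per campaign, cut at about 25% in these data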
Target sequence (O95551 whole entry, looked up): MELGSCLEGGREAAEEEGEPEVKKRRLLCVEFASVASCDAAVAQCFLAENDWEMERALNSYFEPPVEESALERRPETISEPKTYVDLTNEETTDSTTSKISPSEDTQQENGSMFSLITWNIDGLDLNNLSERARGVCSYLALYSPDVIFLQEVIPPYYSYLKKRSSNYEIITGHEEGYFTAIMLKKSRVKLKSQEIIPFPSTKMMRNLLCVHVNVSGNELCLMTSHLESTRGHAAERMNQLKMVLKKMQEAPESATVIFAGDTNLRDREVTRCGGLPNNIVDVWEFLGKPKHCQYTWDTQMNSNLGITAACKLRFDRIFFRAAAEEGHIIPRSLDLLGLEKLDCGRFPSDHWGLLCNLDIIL
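test system = human TDP2 enzyme | input = TDP2 enzyme at 120 nM final | medium = 50 mM Tris-HCl pH 7.5 with Mg2+, KCl, DTT, BSA | also added = T5PNP substrate, 5 mM | times = 2 h at 37 °C | technique = epi absorbance | benchmarks = high control without enzyme, low control DMSO plus TDP2 | replication = each compound tested once, singlicate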
SIAE inh – human SIAE inhibitors, primary screen, biochemical, fluorescence polarization, FP-Rh probe, 1536-well HTS | inhibition, % at 9.66 µM | SIAE FP-Rh probe binding | Sialate O-acetylesterase (Homo sapiens), Q9HAT2 | 0.69% of 370,000 active;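 active means inhibition above a cutoff: mean of compounds within the control limits plus 3 SD of those, cut at about 17% in these data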
HTRA1 inhibitor – HTRA1 serine protease inhibitors, primary screen, biochemical, fluorescence polarization, HTS; Q92743; AID 504803, 2011; 0.5% of 340,000 active; recombinant HTRA1, FP-rhodamine activity-based probe; inhibition, % at 5.96 µM; in the data active means inhibition above about 36%
IN multimer act – HIV-1 IN multimer formation enhancers, counter-screen for LEDGF/p75 integration inhibitor project, biochemical, TR-FRET; shares compounds with LEDGF integ inh; TR-FRET HIV-1 integrase multimerization; activation, % at 7.7 µM; 17% of 2,000 active; AID 1053131, 2014; in the data active means activation above about 8.9%
TR-FRET interf – TR-FRET optical interference artefacts, confirmation, artefact control for LEDGF/p75-dependent integration inhibitor project, biochemical, HIV-1 IN multimerization; shares compounds with LEDGF integ inh; TR-FRET optical interference counterscreen; inhibition, % at 7.7 µM; 2,000 tested, under 10 active; AID 1053135, 2014;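 active means inhibition above the mean over all tested compounds plus 3 SD, which no compound reached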
IN-LEDGF confirm – inhibitors of HIV-1 IN-LEDGF/p75 DNA integration, confirmation, biochemical, TR-FRET | shares compounds with LEDGF integ inh | TR-FRET LEDGF/p75-dependent HIV-1 integration | inhibition, % at 3.7 µM | 36% of 2,000 active; in the data active means inhibition above about 14%
Of the large screens only hits and unclear results are named; the others gave an inactive call (follow-up assays come after a bar, where shown). In the library only some 2.2% were active in any assay of this set; here they are far more common.

O=C(c1cc(C2CC2)on1)N(C1CCCCC1)C1CCCCC1	none (no result: TCR-CD3 inh, HTRA1 inhibitor)
CO/N=C(\C(=O)N[C@@H]1C(=O)N2C(C(=O)O)=C(COC(N)=O)CS[C@H]12)c1ccco1	LEDGF integ inh 14 | IN multimer act inactive | TR-FRET interf inactive | IN-LEDGF confirm 16
Cc1ccccc1NC(=O)Cc1nc(COC(=O)c2cc(Br)ccc2O)cs1	none
O=C(OCc1ccccc1)N1CCC2CC1c1c(-c3ccc(C(F)(F)F)cc3)cccc12 (configuration not stated)	none
Cc1ccc(S(=O)(=O)N2CCC3(CC2)OCCN3S(=O)(=O)c2cccs2)cc1	none
Cc1[nH]c2ccccc2c1CC(=O)Nc1ccc(Nc2cccnc2)c(-c2ccc(F)c(F)c2)c1	none (no result: HTRA1 inhibitor)
Cc1cc(NC(=O)CCCS(=O)(=O)c2nc(-c3cccs3)cc(C(F)(F)F)n2)no1	LEDGF integ inh 19 | IN multimer act inactive | TR-FRET interf inactive | IN-LEDGF confirm inactive
COc1cccc(OCC(C)CN2CCC(C(O)(c3ccccc3)c3ccccc3)CC2)c1 (configuration not stated)	none (no result: TCR-CD3 inh, HTRA1 inhibitor)
Cc1cc(SCC(=O)NCCN2C(=O)CSC2=O)nc2c(C)cccc12	LEDGF integ inh 23 | IN multimer act inactive | TR-FRET interf inactive | IN-LEDGF confirm inactive
Cc1ccc(O)c(CP(=O)(c2ccccc2)c2ccccc2)c1	none
COc1ccccc1OCCNC(=O)CNC(=O)c1ccc2c(c1)OCO2	none
CC(=O)N1CCc2cc3nc(C)cc(C)c3cc21	LEDGF integ inh 52 | IN multimer act inactive | TR-FRET interf inactive | IN-LEDGF confirm inactive
CC(C)C[C@H]1CN([C@@H](Cc2ccccc2)CN2CCC[C@H]2CN2C(=O)C(=O)NC[C@@H]2Cc2ccccc2)C(=O)C(=O)N1CC1CCCCCC1	LEDGF integ inh 20.7 (no result: HTRA1 inhibitor) | IN multimer act inactive | TR-FRET interf inactive | IN-LEDGF confirm inactive
O=C(CSc1nnc(Cc2cccs2)n1C1CCCCC1)N1CCCc2ccccc21	LEDGF integ inh 14 | IN multimer act inactive | TR-FRET interf inactive | IN-LEDGF confirm inactive
O=c1c(Br)ccc(Br)cc1Br	LEDGF integ inh 15.5 | IN multimer act inactive | TR-FRET interf inactive | IN-LEDGF confirm 29.9
CCOc1ccc(/C=c2\sc3nc(-c4ccco4)nn3c2=O)cc1OCC	LEDGF integ inh 15.9 | IN multimer act inactive | TR-FRET interf inactive | IN-LEDGF confirm inactive
Cc1ccc(S(=O)(=O)/N=C2/NC(=O)/C(=C/c3ccc(Br)o3)S2)cc1	LEDGF integ inh 37.7 | IN multimer act inactive | TR-FRET interf inactive | IN-LEDGF confirm inactive
O=S1(=O)c2ccc(Br)cc2OC[C@H](Cc2ccccc2)N1Cc1cn(Cc2ccc(F)cc2)nn1	none (no result: TCR-CD3 inh, HTRA1 inhibitor)
COCCCNC(=O)CSc1nnc(-c2cccnc2)n1C1CCCCC1	none (no result: TCR-CD3 inh, HTRA1 inhibitor)
Cc1cc(Oc2cccnc2)ccc1NC(=O)Cc1cn(C)c2ccccc12	none (no result: HTRA1 inhibitor)
COc1ccc(S(=O)(=O)N(CC(=O)N2CCN(c3ccccc3)CC2)c2ccccc2)cc1	none
